From ChEMBL document CHEMBL4316620, “Dihydropyrrolones as bacterial quorum sensing inhibitors” (Bioorg Med Chem Lett, 2019)
Calls of active or inactive are those of the source. The rule behind the calls is not given here.

How the values were obtained:
Pseudomonas aeruginosa [1] = assay: Inhibition of biofilm formation in Pseudomonas aeruginosa PAO1 at 250 uM incubated for 6 hrs by crystal violet staining based method; format: functional; settings: for inhibition at 250 µM: PAO1, 6 h
Outline: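 P. aeruginosa PA01 biofilm. Cultures grown with or without test compound for 6 h. Biofilm biomass quantified by crystal violet staining (OD550). % inhibition calculated relative to DMSO control.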

[2] = Inhibition of quorum sensing system in Pseudomonas aeruginosa MH602 PlasB::gfp at 62.5 uM incubated for 15 hrs by GFP reporter gene assay
Outline: (§1)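 Reporter strain P. aeruginosa PlasB::gfp (PAMH602) makes its own AHL; lasB promoter drives GFP-ASV. Cultures incubated with compound over 250–31.25 µM at 37 °C for 15 h, then GFP fluorescence read at 535 nm. QSI expressed as % relative to untreated PAMH602 negative control. Furanone positive control.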

Pseudomonas aeruginosa [3] = assay: Toxicity in Pseudomonas aeruginosa MH602 PlasB::gfp assessed as inhibition of bacterial growth at 125 uM incubated for 15 hrs by spectrophotometry; format: organism-based; settings: MH602, 15 h, read-out: GI
[4] = Inhibition of quorum sensing system in Pseudomonas aeruginosa MH602 PlasB::gfp at 250 uM incubated for 15 hrs by GFP reporter gene assay; outline: as §1
Pseudomonas aeruginosa [5] = assay: Toxicity in Pseudomonas aeruginosa MH602 PlasB::gfp assessed as inhibition of bacterial growth at 31.25 uM incubated for 15 hrs by spectrophotometry; format: organism-based; settings: MH602, 15 h, read-out: GI
[6] = Inhibition of quorum sensing system in Pseudomonas aeruginosa MH602 PlasB::gfp at 31.25 uM incubated for 15 hrs by GFP reporter gene assay; outline: as §1
Pseudomonas aeruginosa [7] = assay: Toxicity in Pseudomonas aeruginosa MH602 PlasB::gfp assessed as inhibition of bacterial growth at 62.5 uM incubated for 15 hrs by spectrophotometry; format: organism-based; settings: MH602, 15 h, read-out: GI
[8] = Inhibition of quorum sensing system in Pseudomonas aeruginosa MH602 PlasB::gfp at 125 uM incubated for 15 hrs by GFP reporter gene assay; outline: as §1
Pseudomonas aeruginosa [9] = assay: Toxicity in Pseudomonas aeruginosa MH602 PlasB::gfp assessed as inhibition of bacterial growth at 250 uM incubated for 15 hrs by spectrophotometry; format: organism-based; settings: MH602, 15 h, read-out: GI

`C=C1C(c2ccccc2F)=CC(=O)N1c1cccc(C)c1` showed an inhibition at 250 µM (Pseudomonas aeruginosa [1]) of 42%, an inhibition [2] of 25.5% and an inhibition at 125 µM (Pseudomonas aeruginosa [3]) of at most 15%. It also gave an inhibition [4] of 59.1%, an inhibition at 31.25 µM (Pseudomonas aeruginosa [5]) of at most 15% and an inhibition [6] of 25.3%. It also gave an inhibition at 62.5 µM (Pseudomonas aeruginosa [7]) of at most 15%, an inhibition [8] of 39.7% and an inhibition at 250 µM (Pseudomonas aeruginosa [9]) of at most 15%.

`C=C1NC(=O)C(C)=C1c1ccc(F)cc1` showed an inhibition at 250 µM (Pseudomonas aeruginosa [1]) of 4.4%, an inhibition [2] of 32.1% and an inhibition at 125 µM (Pseudomonas aeruginosa [3]) of at most 15%. It also gave an inhibition [4] of 66.5%, an inhibition at 31.25 µM (Pseudomonas aeruginosa [5]) of at most 15% and an inhibition [6] of 26.3%. It also gave an inhibition at 62.5 µM (Pseudomonas aeruginosa [7]) of at most 15%, an inhibition [8] of 59.9% and an inhibition at 250 µM (Pseudomonas aeruginosa [9]) of at most 15%.

Work on `C=C1C(c2ccc(Br)cc2)=CC(=O)N1c1ccc(OC)cc1` yielded an inhibition at 250 µM (Pseudomonas aeruginosa [1]) of 54.9%, an inhibition [2] of 32.1% and an inhibition at 125 µM (Pseudomonas aeruginosa [3]) of at most 15%. For the same compound, the inhibition [4] was 73.3%, the inhibition at 31.25 µM (Pseudomonas aeruginosa [5]) was at most 15% and the inhibition [6] was 14.4%. It also gave an inhibition at 62.5 µM (Pseudomonas aeruginosa [7]) of at most 15%, an inhibition [8] of 61.8% and an inhibition at 250 µM (Pseudomonas aeruginosa [9]) of at most 15%.

With `O=C1C=C(c2ccc(F)cc2)CN1` the inhibition (Pseudomonas aeruginosa [1]) was “inactive”, the inhibition [2] was 28.7% and the inhibition at 125 µM (Pseudomonas aeruginosa [3]) was at most 15%. The inhibition [4] was 63%, the inhibition at 31.25 µM (Pseudomonas aeruginosa [5]) was at most 15% and the inhibition [6] was 27.1%. For the same compound, the inhibition at 62.5 µM (Pseudomonas aeruginosa [7]) was at most 15%, the inhibition [8] was 40.2% and the inhibition at 250 µM (Pseudomonas aeruginosa [9]) was at most 15%.

For `C=C1C(c2ccc(Br)cc2)=CC(=O)N1c1ccc(C)cc1`, the inhibition at 250 µM (Pseudomonas aeruginosa [1]) was 16.3%, the inhibition [2] was 42.7% and the inhibition at 125 µM (Pseudomonas aeruginosa [3]) was at most 15%. For the same compound, the inhibition [4] was 61.6%, the inhibition at 31.25 µM (Pseudomonas aeruginosa [5]) was at most 15% and the inhibition [6] was 15.2%. For the same compound, the inhibition at 62.5 µM (Pseudomonas aeruginosa [7]) was at most 15%, the inhibition [8] was 52.6% and the inhibition at 250 µM (Pseudomonas aeruginosa [9]) was 15 to 30%.

For `O=C1C=C(c2ccc(Br)cc2)/C(=C/Br)N1`, the inhibition [2] was 53.5%, the inhibition at 125 µM (Pseudomonas aeruginosa [3]) was over 30% and the inhibition [4] was 82.3%. For the same compound, the inhibition at 31.25 µM (Pseudomonas aeruginosa [5]) was at most 15%, the inhibition [6] was 38.2% and the inhibition at 62.5 µM (Pseudomonas aeruginosa [7]) was 15 to 30%. It also gave an inhibition [8] of 53.9% and an inhibition at 250 µM (Pseudomonas aeruginosa [9]) of over 30%.

`C=C1C(c2ccccc2F)=CC(=O)N1c1ccc(Br)cc1` gave an inhibition at 250 µM (Pseudomonas aeruginosa [1]) of 49.2%, an inhibition [2] of 48.4% and an inhibition at 125 µM (Pseudomonas aeruginosa [3]) of at most 15%. The inhibition [4] was 60.7%, the inhibition at 31.25 µM (Pseudomonas aeruginosa [5]) was at most 15% and the inhibition [6] was 39.7%. The inhibition at 62.5 µM (Pseudomonas aeruginosa [7]) was at most 15%, the inhibition [8] was 54.9% and the inhibition at 250 µM (Pseudomonas aeruginosa [9]) was at most 15%.

For `C=C1C(c2ccccc2F)=CC(=O)N1Cc1ccccc1`, the inhibition [2] was 47.5%, the inhibition at 125 µM (Pseudomonas aeruginosa [3]) was at most 15% and the inhibition [4] was 55.2%. It also gave an inhibition at 31.25 µM (Pseudomonas aeruginosa [5]) of at most 15%, an inhibition [6] of 27% and an inhibition at 62.5 µM (Pseudomonas aeruginosa [7]) of at most 15%. It also gave an inhibition [8] of 52.4% and an inhibition at 250 µM (Pseudomonas aeruginosa [9]) of at most 15%.

With `O=C1C=C(c2ccccc2F)/C(=C/Br)N1` the inhibition [2] was 75%, the inhibition at 125 µM (Pseudomonas aeruginosa [3]) was over 30% and the inhibition [4] was 86.3%. For the same compound, the inhibition at 31.25 µM (Pseudomonas aeruginosa [5]) was at most 15%, the inhibition [6] was 61.5% and the inhibition at 62.5 µM (Pseudomonas aeruginosa [7]) was 15 to 30%. The inhibition [8] was 81.3% and the inhibition at 250 µM (Pseudomonas aeruginosa [9]) was over 30%.

Compound `C=C1NC(=O)C(C)=C1c1ccc(Br)cc1` has an inhibition [2] of 38.1%, an inhibition at 125 µM (Pseudomonas aeruginosa [3]) of at most 15% and an inhibition [4] of 59.6%. The inhibition at 31.25 µM (Pseudomonas aeruginosa [5]) was at most 15%, the inhibition [6] was 33.7% and the inhibition at 62.5 µM (Pseudomonas aeruginosa [7]) was at most 15%. It also gave an inhibition [8] of 45.2% and an inhibition at 250 µM (Pseudomonas aeruginosa [9]) of at most 15%.

Work on `C=C1NC(=O)C=C1c1ccc(C)cc1` yielded an inhibition [2] of 72.3%, an inhibition at 125 µM (Pseudomonas aeruginosa [3]) of at most 15% and an inhibition [4] of 80.5%. The inhibition at 31.25 µM (Pseudomonas aeruginosa [5]) was at most 15%, the inhibition [6] was 36.5% and the inhibition at 62.5 µM (Pseudomonas aeruginosa [7]) was at most 15%. For the same compound, the inhibition [8] was 78.7% and the inhibition at 250 µM (Pseudomonas aeruginosa [9]) was at most 15%.

In the case of `C=C1NC(=O)C(C)=C1c1cccc(C(F)(F)F)c1`, the inhibition [2] was 33.2%, the inhibition at 125 µM (Pseudomonas aeruginosa [3]) was at most 15% and the inhibition [4] was 47.2%. For the same compound, the inhibition at 31.25 µM (Pseudomonas aeruginosa [5]) was at most 15%, the inhibition [6] was 26.3% and the inhibition at 62.5 µM (Pseudomonas aeruginosa [7]) was at most 15%. For the same compound, the inhibition [8] was 47% and the inhibition at 250 µM (Pseudomonas aeruginosa [9]) was at most 15%.

For `C=C1NC(=O)C=C1c1ccccc1Cl`, the inhibition [2] was 58.3%, the inhibition at 125 µM (Pseudomonas aeruginosa [3]) was at most 15% and the inhibition [4] was 72%. For the same compound, the inhibition at 31.25 µM (Pseudomonas aeruginosa [5]) was at most 15%, the inhibition [6] was 37.8% and the inhibition at 62.5 µM (Pseudomonas aeruginosa [7]) was at most 15%. It also gave an inhibition [8] of 69.7% and an inhibition at 250 µM (Pseudomonas aeruginosa [9]) of at most 15%.

With `C=C1NC(=O)C(C)=C1c1ccc(Cl)cc1` the inhibition [2] was 33.2%, the inhibition at 125 µM (Pseudomonas aeruginosa [3]) was at most 15% and the inhibition [4] was 47.7%. It also gave an inhibition at 31.25 µM (Pseudomonas aeruginosa [5]) of at most 15%, an inhibition [6] of 23.7% and an inhibition at 62.5 µM (Pseudomonas aeruginosa [7]) of at most 15%. It also gave an inhibition [8] of 38.2% and an inhibition at 250 µM (Pseudomonas aeruginosa [9]) of at most 15%.

In the case of `C=C1NC(=O)C(C)=C1c1ccccc1F`, the inhibition [2] was 31.7%, the inhibition at 125 µM (Pseudomonas aeruginosa [3]) was at most 15% and the inhibition [4] was 54.8%. It also gave an inhibition at 31.25 µM (Pseudomonas aeruginosa [5]) of at most 15%, an inhibition [6] of 28.8% and an inhibition at 62.5 µM (Pseudomonas aeruginosa [7]) of at most 15%. The inhibition [8] was 48.8% and the inhibition at 250 µM (Pseudomonas aeruginosa [9]) was at most 15%.
